These results are taken from ChEMBL document CHEMBL2417525, “In vitro pharmacological and toxicological effects of norterpene peroxides isolated from the Red Sea sponge Diacarnus erythraeanus on normal and cancer cells” (J Nat Prod, 2013).

Test [1] concerns PC-3. In words: Cytotoxicity against human PC3 cells after 72 hrs by MTT assay. It is filed as functional, cell-based. Put shortly: (§1)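 MTT reduction read by spectrophotometry after 72 h compound exposure; growth measured as treated vs control optical density, IC50 taken as the concentration giving 50% growth reduction. Six replicates per condition. Cells grown in RPMI with 10% heat-inactivated FBS, 4 mM glutamine, gentamicin and penicillin–streptomycin; NHDF fibroblasts were instead kept in FGM-2 fibroblast medium.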

The subject of a further test is MCF7. As to the kind of experiment: Cytotoxicity against human MCF7 cells after 72 hrs by MTT assay. The format is functional, cell-based. The essentials: as §1
In general terms: Tetrazolium assays rely on reduction of a dye to a coloured formazan, in cell work by metabolically active cells.

Test [2] relates to A549. In words: Cytotoxicity against human A549 cells after 72 hrs by MTT assay. It is filed as functional, cell-based. The essentials:
as §1

In test [3] the test system is SK-MEL-28. In words: Cytotoxicity against human SK-MEL-28 cells after 72 hrs by MTT assay. It is filed as functional, cell-based. Put shortly: as §1
Another test deals with U-251. In words: Cytotoxicity against human U251 cells after 72 hrs by MTT assay. It is filed as functional, cell-based. Put shortly:
as §1

Test [4] can be described thus: Cytotoxicity against human U373 cells after 72 hrs by MTT assay. The format is functional, cell-based, U-373MG ATCC. Put shortly: as §1
Test [5] is described as follows: Cytotoxicity against human Hs683 cells after 72 hrs by MTT assay. It is filed as functional, cell-based, Hs 683. Put shortly:
as §1

The subject of test [6] is U-373MG ATCC. In words: Induction of ROS production in human U373 cells at 10 uM after 48 hrs by flow cytometry. It is filed as functional, cell-based. The essentials:
(§2)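 Hs683 and U373 glioma cells were exposed to 10 μM for 48 and 72 h; the positive control was 4 mM H2O2 for 1 h. Cells were then loaded with 20 μM DCFH-DA in phenol-red-free RPMI for 1 h at 37 °C, washed twice and detached. Fluorescence was measured by flow cytometry, run once in quadruplicate.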

For test [7], the system named is Hs 683. In words: Induction of apoptosis in human Hs683 cells at 1 uM after 72 hrs by TUNEL staining. It is filed as functional, cell-based.
The test system of test [8] is U-373MG ATCC. As to the kind of experiment: Induction of apoptosis in human U373 cells at 1 uM after 72 hrs by TUNEL staining. The format is functional, cell-based.
Test [9] deals with Hs 683. In words: Induction of ROS production in human Hs683 cells at 10 uM after 72 hrs by flow cytometry. It is filed as functional. The essentials: as §2
(A flow cytometer gives signals particle by particle.)

Test [10] is described as follows: Induction of ROS production in human U373 cells at 10 uM after 72 hrs by flow cytometry. The format is functional, U-373MG ATCC. Put shortly: as §2
In test [11] the test system is SK-MEL-28. As to the kind of experiment: Cytotoxicity against human SK-MEL-28 cells assessed as growth inhibition at 10 uM after 24 hrs by MTT assay. It is filed as functional, cell-based.
Test [12] has as its system SK-MEL-28. In words: Cytotoxicity against human SK-MEL-28 cells assessed as growth inhibition at 10 uM after 24 to 72 hrs by quantitative video microscopic analysis. It is filed as functional, cell-based. The essentials:
(§3)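 Computer-assisted phase-contrast time-lapse microscopy in T25 flasks with 10 μM compound. Cells were counted on images at 6, 12, 24 h for U373 and A549, and at 24, 48, 72 h for SKMEL-28. Global growth is last-image count over first-image count. The ratio index is treated global growth over untreated control global growth. Run in triplicate.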

Test [13] deals with U-373MG ATCC. As to the kind of experiment: Cytotoxicity against human U373 cells assessed as growth inhibition at 10 uM […] by quantitative video microscopic analysis. It is filed as functional, cell-based. The essentials:
as §3

Test [14] has as its system A549. In words: Cytotoxicity against human A549 cells assessed as growth inhibition at 10 uM […] by quantitative video microscopic analysis. It is filed as functional, cell-based. The essentials: as §3
Test [15] has as its system U-373MG ATCC. As to the kind of experiment: Cytotoxicity against human U373 cells assessed as growth inhibition at 10 uM after 24 hrs by MTT assay. It is filed as functional, cell-based.
The subject of test [16] is A549. In words: Cytotoxicity against human A549 cells assessed as growth inhibition at 10 uM after 24 hrs by MTT assay. It is filed as functional, cell-based.
Another test has as its system NHDF. As to the kind of experiment: Cytotoxicity against human NHDF cells after 72 hrs by MTT assay. The format is cell-based. The essentials:
as §1

The next test concerns HaCaT. In words: Cytotoxicity against human HaCaT cells after 72 hrs by MTT assay. The format is cell-based. The essentials:
as §1

A further test relates to HBL-100. In words: Cytotoxicity against human HBL100 cells after 72 hrs by MTT assay. The format is cell-based. To be noted: HBL-100, 72 h. Put shortly: as §1
The subject of the next test is LoVo. In words: Cytotoxicity against human LoVo cells after 72 hrs by MTT assay. The format is functional, cell-based. The essentials:
as §1

For another test, the system named is B16-F10. As to the kind of experiment: Cytotoxicity against mouse B16F10 cells after 72 hrs by MTT assay. The settings on record: B16-F10, 72 h. The format is functional, cell-based. Put shortly:
as §1

Test [17] deals with PC-3. As to the kind of experiment: Induction of apoptosis in human PC3 cells at 1 uM after 72 hrs by TUNEL staining. It is filed as functional. Put shortly:
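TUNEL apoptosis staining with a commercial kit, read by flow cytometry. PC3 prostate cells were untreated or exposed to 1 μM for 72 h, four replicates. Kit-supplied lymphoma cells served as extra negative and positive controls.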

Setting [18] is: Homo sapiens, PC-3, 72 h, read-out: IC50.
[19] abbreviates: Homo sapiens, MCF7, 72 h, read-out: IC50.
Setting [20] is: Homo sapiens, A549, 72 h, read-out: IC50.
The mark [21] stands for this setting: Homo sapiens, SK-MEL-28, 72 h, read-out: IC50.
Where [22] appears, read: Homo sapiens, U-251, 72 h, read-out: IC50.
Setting [23] is: Homo sapiens, U373 MG, 72 h, read-out: IC50.
[24] abbreviates: Homo sapiens, Hs 683, 72 h, read-out: IC50.

Calls of active or inactive are those of the source. The calls are words filed in the database; no cut-off is given here.

Turning to `C=C1CCC[C@@H]2[C@@H](CC[C@@]3(C)CC[C@H]([C@H](C)C(=O)O)OO3)[C@H](C)CC[C@@]12C` [SIGMOSCEPTRELLIN B], the IC50 (with PC-3 [1] (setting [18]); with MCF7 (setting [19]); in the test with A549 [2] (setting [20]); in the test with SK-MEL-28 [3] (setting [21]); in the test on U-251 (setting [22]); in [4] (setting [23])) was over 100 µM in each case. The IC50 in [5] (setting [24]) is over 100 µM.

Turning to `C=C1CCCC(C)(C)C1(O)CC/C(C)=C/CC[C@]1(C)CC[C@@H]([C@@H](C)C(=O)O)OO1` (stereo partly specified) [HURGHAPEROXIDE], the IC50 stood at 73 µM in the test on PC-3 [1] (setting [18]); 45 µM in the test on MCF7 (setting [19]); 31 µM with A549 [2] (setting [20]); 73 µM with SK-MEL-28 [3] (setting [21]); 87 µM with U-251 (setting [22]); 83 µM in test [4] (setting [23]). For the same compound, the IC50 in test [5] (setting [24]) was found to be 37 µM.

Turning to `COC(=O)[C@@H](C)[C@H]1CC[C@@](C)(CCC2=C(C)CCCC2(C)C)OO1`, the IC50 result (in the test on PC-3 [1] (pc-3); in the test on MCF7 (mcf7); with A549 [2] (a549); in the test on SK-MEL-28 [3] (sk-mel-28); with U-251 (u-251); in test [4] (u-373mg atcc)) was “ND(Unstable)” each time. Besides, in test [5] (hs 683), the IC50 entry is listed as “ND(Unstable)”.

With `C/C(=C\CC[C@]1(C)CC[C@@H]([C@@H](C)C(=O)O)OO1)CCC12OC1(C)CCCC2(C)C` (relative stereo), the IC50 in the test on PC-3 [1] (setting [18]) was found to be 2 µM; with MCF7 (setting [19]), 6 µM; in the test on A549 [2] (setting [20]), 3 µM; in the test with SK-MEL-28 [3] (setting [21]) it was 22 µM; in test [4] (setting [23]), 7 µM; in test [5] (setting [24]), 3 µM.

With `CC1=C(CC[C@]2(C)O[C@H]2CC[C@]2(C)CC[C@@H]([C@@H](C)C(=O)O)OO2)C(C)(C)CCC1` (relative stereo), the IC50 was determined as 1 µM in the test with PC-3 [1] (setting [18]); 4 µM with MCF7 (setting [19]); 3 µM in the test with A549 [2] (setting [20]); 15 µM in the test on SK-MEL-28 [3] (setting [21]); 4 µM in [4] (setting [23]); 3 µM in test [5] (setting [24]).

Turning to `CC1=C(CC/C(C)=C/CC[C@@]2(C)CC[C@H]([C@H](C)C(=O)O)OO2)C(C)(C)CCC1`, the result in the test with U-373MG ATCC [6] was Active. Moreover, the result with Hs 683 [7] and in the test on U-373MG ATCC [8] was inactive. The Activity (with Hs 683 [9]; in [10]) was 30% throughout. Moreover, the “growth inhibition (GI)” value with SK-MEL-28 [11], in the test on SK-MEL-28 [12], in the test on U-373MG ATCC [13], in the test on A549 [14], in the test with U-373MG ATCC [15] and with A549 [16] was “Active” in each case. Also, the 50% inhibitory concentration (IC50) in the test on NHDF was 26 µM; in the test on HaCaT it was 23 µM; in the test on HBL-100, 3 µM; in the test on LoVo, 6 µM; in the test with B16-F10 it was 3 µM; in the test with PC-3 [1] (setting [18]), 8 µM. The IC50 came out at 7 µM with MCF7 (setting [19]); 3 µM with A549 [2] (setting [20]); 8 µM with SK-MEL-28 [3] (setting [21]); 8 µM in the test on U-251 (setting [22]); 7 µM in [4] (setting [23]); 4 µM in [5] (setting [24]).

Take `O=C1N[C@@H]2C(=C[C@H](O)[C@@H](O)[C@H]2O)c2cc3c(c(O)c21)OCO3` [NARCICLASINE]: the Activity in the test with PC-3 [17] was over 85%.

In the case of `COC(=O)[C@H](C)[C@H]1CC[C@@](C)(CCC2=C(C)CCCC2(C)C)OO1` [NUAPAPUIN A METHYL ESTER], the IC50 was determined as 80 µM in the test with PC-3 [1] (setting [18]); 51 µM in the test with MCF7 (setting [19]); 25 µM in the test on A549 [2] (setting [20]); 80 µM with SK-MEL-28 [3] (setting [21]); 91 µM with U-251 (setting [22]); 99 µM in test [4] (setting [23]). For the same compound, in [5] (setting [24]), the IC50 worked out at 38 µM.

In the case of `C=C1CCC[C@@H]2[C@@](C)(CC[C@@]3(C)CC[C@H]([C@H](C)C(=O)OC)OO3)[C@H](C)CC[C@@]12C`, the IC50 stood at 44 µM in the test with PC-3 [1] (setting [18]); 36 µM in the test on MCF7 (setting [19]); 24 µM in the test on A549 [2] (setting [20]); 44 µM in the test with SK-MEL-28 [3] (setting [21]); 54 µM with U-251 (setting [22]); 53 µM in [4] (setting [23]). The IC50 in [5] (setting [24]) came to 35 µM.

Broadly, the IC50 is the point on the concentration scale where inhibition reaches its midpoint.
